Results: ChEMBL document CHEMBL4393665 (Eur J Med Chem, 2019)

Experiments:
[1] = target: T1, ATP-dependent translocase ABCB1 (Homo sapiens, UniProt P08183); assay: Inhibition of P-gp in human K562/DOX cells assessed as drug level causing 50% increase in nuclear pirarubicin concentration incubated for 30 mins by spectroflurometry; format: cell-based; conditions: read-out: I0.5
Outline: (§1)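 Pirarubicin uptake into nuclei was measured in P-gp-overexpressing, doxorubicin-resistant K562/DOX cells. [I]0.5 is the modulator concentration giving a half-maximal increase (α = 0.5) in nuclear pirarubicin concentration. αmax is the maximum increase obtainable in resistant cells. Mean ± SE of three independent experiments.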

[2] = Half life in PBS at 1 uM by LC-MS/MS analysis; format: physicochemical
Outline: (§2)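 Samples were incubated in phosphate buffer or human plasma and analysed by LC-MS/MS in product ion scan mode. Analyte concentration was monitored over incubation time. The slope of ln(concentration) versus time gave the first-order degradation rate constant k, and t1/2 was calculated from k. Ketoprofen ethyl ester served as a reference to confirm that the plasma batch was enzymatically active.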

[3] = Half life in human plasma at 1 uM by LC-MS/MS analysis; format: ADME, cell-free; outline: as §2
[4] = target: T1, ATP-dependent translocase ABCB1; assay: Inhibition of P-gp in human K562/DOX cells assessed as drug level causing maximum increase in nuclear pirarubicin concentration incubated for 30 mins by spectroflurometry relative to control; format: cell-based; conditions: 0.5 h; outline: as §1
[5] = target: T1, ATP-dependent translocase ABCB1; assay: Inhibition of P-glycoprotein-mediated Rhodamine-123 efflux in human K562/DOX cells assessed as […] at 1 uM […] by flow cytometry relative to control; format: cell-based; parameters: scale not given: the % may be the effect or the level left; conditions: 0.5 h
Outline: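 K562/DOX cells were loaded with 5 µM rhodamine-123 for 30 min. They were then washed and held 10 min in rhodamine-free medium, with or without modulator at 1.0 µM. Verapamil at 3.0 µM was the reference. Flow cytometry median fluorescence after efflux was divided by that after uptake and expressed as a percentage. Mean ± SE of three independent experiments.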

[6] = target: T1, ATP-dependent translocase ABCB1; assay: Inhibition of P-glycoprotein-mediated Rhodamine-123 efflux in human K562 cells assessed as Rhodamine-123 accumulation at 1 uM preincubated for 15 mins followed by Rhodamine-123 addition measured after 30 mins by flow cytometry; format: cell-based; conditions: k562, 0.5 h
[7] = target: T1, ATP-dependent translocase ABCB1; assay: Inhibition of P-glycoprotein (unknown origin) in MDCK-MDR1 assessed as inhibtion of calcein-AM transport incubated for 30 mins by fluorescence assay; format: cell-based
[8] = target: T1, ATP-dependent translocase ABCB1; assay: Inhibition of P-glycoprotein (unknown origin) in MDCK-MDR1 assessed as reduction of ATP consumption pre-incubated for 2 hrs followed by substrate addition shaken for 5 mins by luminescence assay; format: cell-based; conditions: mdck-mdr1, 5 min
[9] = target: T2, Broad substrate specificity ATP-binding cassette transporter ABCG2 (Homo sapiens, UniProt Q9UNQ0); assay: Inhibition of BCRP (unknown origin) in MDCK-BCRP assessed as inhibtion of hoechst 33342 transport incubated for 30 mins by fluorescence assay
T2 sequence (Q9UNQ0 whole entry): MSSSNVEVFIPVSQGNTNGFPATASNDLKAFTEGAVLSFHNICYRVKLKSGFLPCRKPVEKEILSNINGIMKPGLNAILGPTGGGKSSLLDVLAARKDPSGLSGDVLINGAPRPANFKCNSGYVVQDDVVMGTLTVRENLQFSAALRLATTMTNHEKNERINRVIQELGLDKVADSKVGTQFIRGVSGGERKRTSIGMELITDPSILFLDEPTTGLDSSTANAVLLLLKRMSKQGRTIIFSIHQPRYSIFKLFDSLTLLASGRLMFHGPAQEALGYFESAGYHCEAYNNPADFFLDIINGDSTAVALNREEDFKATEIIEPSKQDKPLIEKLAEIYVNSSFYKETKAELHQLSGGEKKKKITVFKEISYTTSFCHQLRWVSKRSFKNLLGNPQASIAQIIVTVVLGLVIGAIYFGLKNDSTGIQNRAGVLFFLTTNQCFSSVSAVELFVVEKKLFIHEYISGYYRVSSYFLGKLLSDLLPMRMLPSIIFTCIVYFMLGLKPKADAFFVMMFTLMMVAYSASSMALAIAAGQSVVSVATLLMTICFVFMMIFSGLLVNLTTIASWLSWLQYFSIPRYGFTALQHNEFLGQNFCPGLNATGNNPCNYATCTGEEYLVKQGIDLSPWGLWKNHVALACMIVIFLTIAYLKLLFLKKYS

T1 sequence (P08183 whole entry): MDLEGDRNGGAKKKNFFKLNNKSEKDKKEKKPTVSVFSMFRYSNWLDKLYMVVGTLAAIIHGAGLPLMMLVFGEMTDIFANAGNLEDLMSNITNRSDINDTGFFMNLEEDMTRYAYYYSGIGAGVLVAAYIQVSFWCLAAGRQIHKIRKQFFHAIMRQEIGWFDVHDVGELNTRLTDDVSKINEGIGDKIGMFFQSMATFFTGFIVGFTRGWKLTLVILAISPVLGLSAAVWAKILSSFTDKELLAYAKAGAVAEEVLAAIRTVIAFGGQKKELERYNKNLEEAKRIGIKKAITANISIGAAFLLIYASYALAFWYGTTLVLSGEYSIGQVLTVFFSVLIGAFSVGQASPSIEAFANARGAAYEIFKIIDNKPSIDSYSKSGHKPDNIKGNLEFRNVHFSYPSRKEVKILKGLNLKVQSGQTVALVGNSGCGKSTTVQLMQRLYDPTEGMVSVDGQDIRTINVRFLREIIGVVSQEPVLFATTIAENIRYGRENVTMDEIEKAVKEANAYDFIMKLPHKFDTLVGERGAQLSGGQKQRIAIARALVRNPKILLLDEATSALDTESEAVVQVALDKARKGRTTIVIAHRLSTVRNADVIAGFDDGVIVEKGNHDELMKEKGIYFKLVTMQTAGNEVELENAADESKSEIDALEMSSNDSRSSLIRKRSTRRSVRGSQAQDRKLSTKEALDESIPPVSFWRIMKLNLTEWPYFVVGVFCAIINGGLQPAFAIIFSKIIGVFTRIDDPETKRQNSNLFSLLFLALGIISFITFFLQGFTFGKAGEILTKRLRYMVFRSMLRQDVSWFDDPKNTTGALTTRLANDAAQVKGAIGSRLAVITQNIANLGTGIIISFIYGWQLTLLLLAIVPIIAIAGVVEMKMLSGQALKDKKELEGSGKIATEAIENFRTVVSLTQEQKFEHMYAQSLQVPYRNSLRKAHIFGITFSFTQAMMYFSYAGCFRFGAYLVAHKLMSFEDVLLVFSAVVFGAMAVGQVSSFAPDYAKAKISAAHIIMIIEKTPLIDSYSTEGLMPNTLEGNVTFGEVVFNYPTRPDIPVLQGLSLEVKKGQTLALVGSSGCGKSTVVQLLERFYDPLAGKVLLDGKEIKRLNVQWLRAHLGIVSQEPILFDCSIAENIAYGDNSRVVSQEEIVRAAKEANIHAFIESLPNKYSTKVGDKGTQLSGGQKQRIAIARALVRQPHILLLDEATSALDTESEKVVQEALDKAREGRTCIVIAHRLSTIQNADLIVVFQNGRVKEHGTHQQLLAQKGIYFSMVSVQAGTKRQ

SMILES	IC50 [1] [nM]	half-life at 1 µM [2] [h]	half-life at 1 µM [3] [h]	Alpha max [4]	Activity [5] [%]	inhibition (INH) [6]	EC50 [7] [nM]	inhibition (INH) [8]	EC50 [9] [nM]
COc1cc(/C=C/C(=O)OCCCCCCN(C)CCCCOC(=O)c2c3ccccc3cc3ccccc23)cc(OC)c1OC	20	> 4	> 4	0.94	92.8	Not Active	520	Not Active	3800
COc1cc(/C=C/C(=O)OCCCCCCCN(C)CCCOC(=O)c2cc(OC)c(OC)c(OC)c2)cc(OC)c1OC	60	> 4	> 4	0.99	58.4	Not Active	210	Not Active	8100
